According to ChEMBL document CHEMBL1123468, “Synthesis and antiviral activity of (E)-5-(2-bromovinyl)uracil and (E)-5-(2-bromovinyl)uridine” (1986):
Converted amounts (≈) assume the structure as drawn.

Key:
E6SM [1] = assay: The concentration required to reduce the cytopathogenicity of HSV-1 (KOS) in E6SM cell culture by 50% in absence of dUrd; format: functional; settings: Homo sapiens
In short: (§1)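 E6SM cells infected with HSV-1 (KOS), with Urd or dUrd added alone or together with 6-aminothymine (50 μg/mL). The value is the minimum concentration that reduces viral cytopathogenicity by 50%.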

E6SM [2] = assay: The compound was tested for its antiviral activity against vaccinia virus in E6SM cell culture; format: functional; settings: Homo sapiens
In short: (§2)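 Virus-induced cytopathogenicity in cell culture, scored microscopically. The value is the minimum concentration that cuts viral cytopathogenicity by 50%. Normal cell morphology was also checked microscopically at up to 400 μg/mL.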

E6SM [3] = assay: The concentration required to reduce the cytopathogenicity of HSV-1 (KOS) in E6SM cell culture by 50% in presence of 1 ug/mL of Urd and 50 ug/mL of 6-aminothymine; format: functional; settings: Homo sapiens; in short: as §1
BALB/3T3 = assay: The compound was tested for its antiviral activity against HSV-1 (KOS) virus in BALB/3T3 cell line; settings: Mus musculus
E6SM [4] = assay: The concentration required to reduce the cytopathogenicity of HSV-1 (KOS) in E6SM cell culture by 50% in absence of Urd; format: functional; settings: Homo sapiens; in short: as §1
BSC-1 = assay: The compound was tested for its antiviral activity against HSV-1 (KOS) virus in BS-C-1A cell line; format: functional, Cercopithecidae; settings: Chlorocebus aethiops; in short: as §2
Vero = assay: The compound was tested for its antiviral activity against HSV-1 (KOS) virus in vero cell line; format: functional; settings: Chlorocebus sabaeus; in short: as §2
E6SM [5] = assay: The compound was tested for its antiviral activity against HSV-1 (F) virus in E6SM cell culture; format: functional; settings: Homo sapiens; in short: as §2
E6SM [6] = assay: The concentration required to reduce the cytopathogenicity of HSV-1 (KOS) in E6SM cell culture by 50% in presence of 1 ug/mL dThd; format: functional; settings: Homo sapiens
In short: (§3)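 E6SM cells infected with HSV-1 (KOS), with dThd added to the culture medium at the stated concentration. The value is the minimum concentration that reduces viral cytopathogenicity by 50%.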

HEp-2 = assay: The compound was tested for its antiviral activity against HSV-1 (KOS) virus in HEp-2M cell line; format: functional; settings: Homo sapiens; in short: as §2
E6SM [7] = assay: The concentration required to reduce the cytopathogenicity of HSV-1 (KOS) in E6SM cell culture by 50% in presence of 1 ug/mL of dUrd; format: functional; settings: Homo sapiens; in short: as §1
E6SM [8] = assay: The concentration required to reduce the cytopathogenicity of HSV-1 (KOS) in E6SM cell culture by 50% in presence of 10 ug/mL of dUrd and 50 ug/mL of 6-aminothymine; format: functional; settings: Homo sapiens; in short: as §1
E6SM [9] = assay: The concentration required to reduce the cytopathogenicity of HSV-1 (KOS) in E6SM cell culture by 50% in presence of 100 ug/mL of dUrd; format: functional; settings: Homo sapiens; in short: as §1
Mo = assay: The compound was tested for its antiviral activity against HSV-1 (KOS) virus in MO cell line; format: functional; settings: Homo sapiens; in short: as §2
E6SM [10] = assay: The concentration required to reduce the cytopathogenicity of HSV-1 (KOS) in E6SM cell culture by 50% in presence of 10 ug/mL of Urd and 50 ug/mL of 6-aminothymine,; format: functional; settings: Homo sapiens; in short: as §1
E6SM [11] = assay: The compound was tested for its antiviral activity against HSV-2 (G) virus in E6SM cell culture; format: functional; settings: Homo sapiens; in short: as §2
E6SM [12] = assay: The compound was tested for its antiviral activity against TK-HSV-1 (B2006) virus in E6SM cell culture; format: functional; settings: Homo sapiens; in short: as §2
E6SM [13] = assay: The concentration required to reduce the cytopathogenicity of HSV-1 (KOS) in E6SM cell culture by 50% in presence of 30 ug/mL dThd; format: functional; settings: Homo sapiens
In short: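 Thymidine (dThd) was added to the E6SM culture medium alongside the test compound, and cells were infected with HSV-1 strain KOS. The endpoint is the minimum inhibitory concentration that reduces viral cytopathogenicity by 50%. The cytopathogenicity inhibition procedure follows the earlier-described method.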

T-21 (LR) = assay: The compound was tested for its antiviral activity against HSV-1 (KOS) virus in T-21 (LR) cell line; format: functional; settings: Homo sapiens; in short: as §2
E6SM [14] = assay: The concentration required to reduce the cytopathogenicity of HSV-1 (KOS) in E6SM cell culture by 50% in presence of 1 ug/mL of Urd; format: functional; settings: Homo sapiens; in short: as §1
E6SM [15] = assay: The compound was tested for its antiviral activity against HSV-1 (KOS) virus in E6SM cell line; format: functional; settings: Homo sapiens; in short: as §2
PRK = assay: The compound was tested for its antiviral activity against HSV-1 (KOS) virus in PRK cell line; format: functional; settings: Oryctolagus cuniculus
In short: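 Primary rabbit kidney cells infected with HSV-1 (KOS). The value is the minimum concentration that cuts viral cytopathogenicity by 50%. Cytotoxicity was judged as microscopically detectable alteration of cell morphology at up to 400 μg/mL.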

E6SM [16] = assay: The concentration required to reduce the cytopathogenicity of HSV-1 (KOS) in E6SM cell culture by 50% in presence of 10 ug/mL dThd; format: functional; settings: Homo sapiens; in short: as §3
E6SM [17] = assay: The concentration required to reduce the cytopathogenicity of HSV-1 (KOS) in E6SM cell culture by 50% in presence of 100 ug/mL dThd; format: functional; settings: Homo sapiens; in short: as §3
E1 SM = assay: The compound was tested for its antiviral activity against HSV-1 (KOS) virus in E1SM cell line; format: functional, Homo sapiens; in short: as §2
E6SM [18] = assay: The compound was tested for its antiviral activity against HSV-1 (McIntyre) virus in E6SM cell culture; format: functional; settings: Homo sapiens; in short: as §2
E6SM [19] = assay: The concentration required to reduce the cytopathogenicity of HSV-1 (KOS) in E6SM cell culture by 50% in presence of 100 ug/mL of Urd and 50 ug/mL of 6-aminothymine; format: functional; settings: Homo sapiens; in short: as §1
E6SM [20] = assay: The concentration required to reduce the cytopathogenicity of HSV-1 (KOS) in E6SM cell culture by 50% in presence of 10 ug/mL of dUrd; format: functional; settings: Homo sapiens; in short: as §1
HeLa = assay: The compound was tested for its antiviral activity against HSV-1 (KOS) virus in HeLa cell line; format: functional; settings: Homo sapiens; in short: as §2
E6SM [21] = assay: The concentration required to reduce the cytopathogenicity of HSV-1 (KOS) in E6SM cell culture by 50% in presence of 100 ug/mL of Urd; format: functional; settings: Homo sapiens; in short: as §1
E6SM [22] = assay: The compound was tested for its antiviral activity against HSV-2 (196) virus in E6SM cell culture; format: functional; settings: Homo sapiens; in short: as §2
E6SM [23] = assay: The concentration required to reduce the cytopathogenicity of HSV-1 (KOS) in E6SM cell culture by 50% in presence of 1 ug/mL of dUrd and 50 ug/mL of 6-aminothymine; format: functional; settings: Homo sapiens; in short: as §1
E6SM [24] = assay: The compound was tested for its antiviral activity against HSV-2 (Lyons) virus in E6SM cell culture; format: functional; settings: Homo sapiens; in short: as §2
E6SM [25] = assay: The concentration required to reduce the cytopathogenicity of HSV-1 (KOS) in E6SM cell culture by 50% in presence of 50 ug/mL of 6-aminothymine; format: functional; settings: Homo sapiens
In short: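 E6SM cultures were infected with HSV-1 strain KOS. 6-Aminothymine or benzylacyclouridine was present in the medium together with the test compound. The value is the minimum concentration giving 50% reduction of viral cytopathogenicity, scored by the earlier-described cytopathogenicity inhibition procedure.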

| Compound | MIC50 (E6SM [1]) [µg/mL] | MIC50 (E6SM [2]) [µg/mL] | MIC50 (E6SM [3]) [µg/mL] | MIC50 (BALB/3T3) [µg/mL] | MIC50 (E6SM [4]) [µg/mL] | MIC50 (BSC-1) [µg/mL] | MIC50 (Vero) [µg/mL] | MIC50 (E6SM [5]) [µg/mL] | MIC50 (E6SM [6]) [µg/mL] | MIC50 (HEp-2) [µg/mL] | MIC50 (E6SM [7]) [µg/mL] | MIC50 (E6SM [8]) [µg/mL] | MIC50 (E6SM [9]) [µg/mL] | MIC50 (Mo) [µg/mL] | MIC50 (E6SM [10]) [µg/mL] | MIC50 (E6SM [11]) [µg/mL] | MIC50 (E6SM [12]) [µg/mL] | MIC50 (E6SM [13]) [µg/mL] | MIC50 (T-21 (LR)) [µg/mL] | MIC50 (E6SM [14]) [µg/mL] | also measured |
| --- | --- | --- | --- | --- | --- | --- | --- | --- | --- | --- | --- | --- | --- | --- | --- | --- | --- | --- | --- | --- | --- |
| Oc1ncc(/C=C/Br)c(O)n1 | 7 (≈ 32.3 µM) | > 400 | > 400 | > 400 | 4 (≈ 18.4 µM) | > 400 | > 400 | 4 (≈ 18.4 µM) | 7 | > 200 | 10 | 10 | 0.7 | > 400 | > 400 | > 400 | > 200 | > 400 | 7 (≈ 32.3 µM) | 2 | MIC50 (E6SM [15]): 7 µg/mL (≈ 32.3 µM); MIC50 (PRK): > 400 µg/mL; MIC50 (E6SM [16]): 70 µg/mL; MIC50 (E6SM [17]): > 400 µg/mL; MIC50 (E1 SM): 7 µg/mL (≈ 32.3 µM); MIC50 (E6SM [18]): 4 µg/mL (≈ 18.4 µM); MIC50 (E6SM [19]): > 400 µg/mL; MIC50 (E6SM [20]): 0.7 µg/mL; MIC50 (HeLa): 2 µg/mL (≈ 9.22 µM); MIC50 (E6SM [21]): 4 µg/mL; MIC50 (E6SM [22]): > 400 µg/mL; MIC50 (E6SM [23]): > 400 µg/mL; MIC50 (E6SM [24]): > 400 µg/mL; MIC50 (E6SM [25]): > 400 µg/mL |
| O=c1[nH]c(=O)n([C@H]2C[C@H](O)[C@@H](CO)O2)cc1/C=C/Br [BRIVUDINE] | 0.02 (≈ 0.06 µM) | 7 (≈ 21 µM) | 0.02 | 0.1 (≈ 0.3 µM) | 0.02 (≈ 0.06 µM) | 0.2 (≈ 0.6 µM) | 0.4 (≈ 1.2 µM) | 0.02 (≈ 0.06 µM) | 0.02 | 0.2 (≈ 0.6 µM) | 0.01 | 0.02 | 0.2 | 0.007 (≈ 0.021 µM) | 0.04 | 2 (≈ 6 µM) | 40 (≈ 120 µM) | 70 | 0.02 (≈ 0.06 µM) | 0.04 | MIC50 (E6SM [15]): 0.02 µg/mL (≈ 0.06 µM); MIC50 (PRK): 0.007 µg/mL (≈ 0.021 µM); MIC50 (E6SM [16]): 0.4 µg/mL; MIC50 (E6SM [17]): 300 µg/mL; MIC50 (E1 SM): 0.02 µg/mL (≈ 0.06 µM); MIC50 (E6SM [18]): 0.02 µg/mL (≈ 0.06 µM); MIC50 (E6SM [19]): 0.02 µg/mL; MIC50 (E6SM [20]): 0.02 µg/mL; MIC50 (HeLa): 0.04 µg/mL (≈ 0.12 µM); MIC50 (E6SM [21]): 0.02 µg/mL; MIC50 (E6SM [22]): 10 µg/mL (≈ 30 µM); MIC50 (E6SM [23]): 0.01 µg/mL; MIC50 (E6SM [24]): 4 µg/mL (≈ 12 µM); MIC50 (E6SM [25]): 0.01 µg/mL |
